Holding throughout (type): subcellular
Common to all, as to conditions: time 25.0 min

The target in test [1] is T1, Mitogen-activated protein kinase kinase kinase kinase 2 (Homo sapiens) (UniProt Q12851).
T1 sequence (whole entry): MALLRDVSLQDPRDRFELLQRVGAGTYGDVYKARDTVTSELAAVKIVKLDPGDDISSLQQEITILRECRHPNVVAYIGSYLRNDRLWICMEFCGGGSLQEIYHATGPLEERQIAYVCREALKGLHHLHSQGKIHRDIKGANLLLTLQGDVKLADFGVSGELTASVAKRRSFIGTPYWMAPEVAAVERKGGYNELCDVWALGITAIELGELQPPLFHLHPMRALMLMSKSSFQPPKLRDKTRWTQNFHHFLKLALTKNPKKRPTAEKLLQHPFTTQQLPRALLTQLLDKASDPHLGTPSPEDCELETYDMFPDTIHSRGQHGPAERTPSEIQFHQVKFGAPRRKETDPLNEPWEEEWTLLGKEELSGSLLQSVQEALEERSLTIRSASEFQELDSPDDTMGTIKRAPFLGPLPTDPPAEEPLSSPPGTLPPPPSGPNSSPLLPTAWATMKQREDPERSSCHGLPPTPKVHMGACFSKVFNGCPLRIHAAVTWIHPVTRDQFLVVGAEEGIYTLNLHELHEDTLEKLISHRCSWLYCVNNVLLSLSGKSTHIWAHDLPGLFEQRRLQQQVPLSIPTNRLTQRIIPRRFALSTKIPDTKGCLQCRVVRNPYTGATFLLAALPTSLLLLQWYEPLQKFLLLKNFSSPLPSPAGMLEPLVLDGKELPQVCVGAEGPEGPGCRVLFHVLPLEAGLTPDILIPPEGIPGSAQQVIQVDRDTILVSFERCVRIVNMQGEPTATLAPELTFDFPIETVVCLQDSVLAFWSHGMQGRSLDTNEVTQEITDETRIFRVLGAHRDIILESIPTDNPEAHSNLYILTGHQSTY
Nature of the test: Inhibition of GCK in human HeLa cells lysate at 10 uM pre incubated for 15 mins followed by ADP acyl phosphate probe addition and measured after 10 mins by LC-MS/MS analysis relative to control.

Test [2] concerns the target T2, Serine/threonine-protein kinase tousled-like 1 (Homo sapiens) (UniProt Q9UKI8).
T2 sequence (whole entry): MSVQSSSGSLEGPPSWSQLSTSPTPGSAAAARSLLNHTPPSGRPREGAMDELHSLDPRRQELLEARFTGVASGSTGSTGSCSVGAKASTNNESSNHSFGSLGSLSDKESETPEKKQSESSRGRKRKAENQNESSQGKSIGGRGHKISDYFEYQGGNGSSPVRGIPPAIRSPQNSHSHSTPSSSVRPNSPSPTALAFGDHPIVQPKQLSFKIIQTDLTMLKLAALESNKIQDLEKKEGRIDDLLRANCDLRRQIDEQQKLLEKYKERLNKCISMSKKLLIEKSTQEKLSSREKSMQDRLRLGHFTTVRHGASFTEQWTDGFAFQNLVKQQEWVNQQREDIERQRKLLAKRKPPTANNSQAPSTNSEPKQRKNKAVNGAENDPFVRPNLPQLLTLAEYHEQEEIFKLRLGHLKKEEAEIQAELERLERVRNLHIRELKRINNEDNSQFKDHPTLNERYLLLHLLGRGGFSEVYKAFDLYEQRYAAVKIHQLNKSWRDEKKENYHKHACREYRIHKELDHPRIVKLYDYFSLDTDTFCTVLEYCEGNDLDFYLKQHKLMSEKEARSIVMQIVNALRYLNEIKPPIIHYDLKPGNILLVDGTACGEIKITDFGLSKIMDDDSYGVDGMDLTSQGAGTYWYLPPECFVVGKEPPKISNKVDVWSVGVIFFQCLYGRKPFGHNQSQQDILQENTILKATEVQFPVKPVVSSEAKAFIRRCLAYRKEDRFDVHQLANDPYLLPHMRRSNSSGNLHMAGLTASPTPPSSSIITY
Nature of the test: Inhibition of TLK1 in human HeLa cells lysate at 10 uM pre incubated for 15 mins followed by ADP acyl phosphate probe addition and measured after 10 mins by LC-MS/MS analysis relative to control.

The target of test [3] is IKK epsilon/TBK1 (Homo sapiens) (UniProt Q14164+Q9UHD2). Briefly: Inhibition of IKKE/TBK1 in human HeLa cells lysate at 2 uM pre incubated for 15 mins followed by ADP acyl phosphate probe addition and measured after 10 mins by LC-MS/MS analysis relative to control.
Test [4] deals with STE20-like serine/threonine-protein kinase (Homo sapiens, UniProt Q9H2G2). Nature of the test: Inhibition of SLK in human HeLa cells lysate at 50 uM pre incubated for 15 mins followed by ATP acyl phosphate probe addition and measured after 10 mins by LC-MS/MS analysis relative to control.
Chain of STE20-like serine/threonine-protein kinase (Q9H2G2 whole entry, looked up): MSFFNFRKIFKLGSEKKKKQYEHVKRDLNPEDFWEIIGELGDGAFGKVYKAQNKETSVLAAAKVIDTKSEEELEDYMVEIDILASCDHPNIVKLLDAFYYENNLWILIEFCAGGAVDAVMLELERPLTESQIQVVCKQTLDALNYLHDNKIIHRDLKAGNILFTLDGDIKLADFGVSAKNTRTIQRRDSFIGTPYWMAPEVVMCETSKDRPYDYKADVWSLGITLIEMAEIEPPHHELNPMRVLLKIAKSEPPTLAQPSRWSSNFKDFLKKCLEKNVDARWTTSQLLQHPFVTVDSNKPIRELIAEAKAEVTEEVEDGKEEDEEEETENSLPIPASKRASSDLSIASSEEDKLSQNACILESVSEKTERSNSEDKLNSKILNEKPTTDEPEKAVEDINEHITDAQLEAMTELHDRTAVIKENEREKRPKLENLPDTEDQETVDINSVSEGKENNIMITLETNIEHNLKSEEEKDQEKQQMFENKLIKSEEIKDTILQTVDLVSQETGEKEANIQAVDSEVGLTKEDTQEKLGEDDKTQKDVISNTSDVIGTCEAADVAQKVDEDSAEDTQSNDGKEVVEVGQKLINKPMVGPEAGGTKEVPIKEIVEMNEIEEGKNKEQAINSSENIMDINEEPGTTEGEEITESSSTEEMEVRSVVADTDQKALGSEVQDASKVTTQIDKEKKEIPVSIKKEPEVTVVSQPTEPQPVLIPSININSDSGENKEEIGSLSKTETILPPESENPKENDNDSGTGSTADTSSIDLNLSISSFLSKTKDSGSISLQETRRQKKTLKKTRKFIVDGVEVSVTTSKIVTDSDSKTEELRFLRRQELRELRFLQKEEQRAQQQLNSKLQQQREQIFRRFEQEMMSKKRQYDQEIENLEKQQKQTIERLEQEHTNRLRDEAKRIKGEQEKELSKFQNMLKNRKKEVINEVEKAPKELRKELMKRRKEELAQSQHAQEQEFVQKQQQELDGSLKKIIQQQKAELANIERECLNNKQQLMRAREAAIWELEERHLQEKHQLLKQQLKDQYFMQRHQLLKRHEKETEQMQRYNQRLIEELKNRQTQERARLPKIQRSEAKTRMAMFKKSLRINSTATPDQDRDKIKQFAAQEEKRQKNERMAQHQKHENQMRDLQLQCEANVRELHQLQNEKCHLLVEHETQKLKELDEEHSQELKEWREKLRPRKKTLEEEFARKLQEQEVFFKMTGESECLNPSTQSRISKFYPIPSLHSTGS
The target in test [5] is T3, Serine/threonine-protein kinase A-Raf (Homo sapiens) (UniProt P10398).
T3 sequence (whole entry): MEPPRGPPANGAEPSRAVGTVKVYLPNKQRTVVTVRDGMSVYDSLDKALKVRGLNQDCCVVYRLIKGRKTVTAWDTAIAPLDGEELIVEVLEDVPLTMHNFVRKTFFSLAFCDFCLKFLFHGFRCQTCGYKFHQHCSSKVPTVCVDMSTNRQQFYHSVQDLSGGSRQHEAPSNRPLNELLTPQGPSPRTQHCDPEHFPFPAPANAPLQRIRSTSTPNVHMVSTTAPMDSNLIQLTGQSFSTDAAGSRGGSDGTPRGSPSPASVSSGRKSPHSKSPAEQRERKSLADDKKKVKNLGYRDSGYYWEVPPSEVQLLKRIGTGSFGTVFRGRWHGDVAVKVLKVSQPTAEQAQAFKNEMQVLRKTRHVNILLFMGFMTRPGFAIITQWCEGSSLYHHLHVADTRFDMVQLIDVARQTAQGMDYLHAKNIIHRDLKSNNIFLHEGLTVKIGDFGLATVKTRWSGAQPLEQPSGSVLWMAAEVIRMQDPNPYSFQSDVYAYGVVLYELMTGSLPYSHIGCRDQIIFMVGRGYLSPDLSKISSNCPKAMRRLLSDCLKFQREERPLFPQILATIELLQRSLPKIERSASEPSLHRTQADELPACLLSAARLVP
Briefly: Inhibition of ARAF in human HeLa cells lysate at 2 uM pre incubated for 15 mins followed by ATP acyl phosphate probe addition and measured after 10 mins by LC-MS/MS analysis relative to control. A digest of the protocol:
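KiNativ-type profiling in HeLa lysate (5 mg/mL total protein). Lysate preincubated 15 min with inhibitor at 50, 10, 2, 0.8 or 0 μM, then ATP or ADP acylphosphate probe added (5 μM final) for 10 min. Reaction stopped with urea and analysed by targeted MS, using up to four fragment ions per kinase peptide-probe conjugate. % inhibition calculated against untreated lysate. Duplicate reactions.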

For test [6], the target named is Mitogen-activated protein kinase kinase kinase 4 (Homo sapiens, UniProt Q9Y6R4). Briefly: Inhibition of MAP3K4 in human HeLa cells lysate at 2 uM pre incubated for 15 mins followed by ATP acyl phosphate probe addition and measured after 10 mins by LC-MS/MS analysis relative to control.
Chain of Mitogen-activated protein kinase kinase kinase 4 (Q9Y6R4 whole entry): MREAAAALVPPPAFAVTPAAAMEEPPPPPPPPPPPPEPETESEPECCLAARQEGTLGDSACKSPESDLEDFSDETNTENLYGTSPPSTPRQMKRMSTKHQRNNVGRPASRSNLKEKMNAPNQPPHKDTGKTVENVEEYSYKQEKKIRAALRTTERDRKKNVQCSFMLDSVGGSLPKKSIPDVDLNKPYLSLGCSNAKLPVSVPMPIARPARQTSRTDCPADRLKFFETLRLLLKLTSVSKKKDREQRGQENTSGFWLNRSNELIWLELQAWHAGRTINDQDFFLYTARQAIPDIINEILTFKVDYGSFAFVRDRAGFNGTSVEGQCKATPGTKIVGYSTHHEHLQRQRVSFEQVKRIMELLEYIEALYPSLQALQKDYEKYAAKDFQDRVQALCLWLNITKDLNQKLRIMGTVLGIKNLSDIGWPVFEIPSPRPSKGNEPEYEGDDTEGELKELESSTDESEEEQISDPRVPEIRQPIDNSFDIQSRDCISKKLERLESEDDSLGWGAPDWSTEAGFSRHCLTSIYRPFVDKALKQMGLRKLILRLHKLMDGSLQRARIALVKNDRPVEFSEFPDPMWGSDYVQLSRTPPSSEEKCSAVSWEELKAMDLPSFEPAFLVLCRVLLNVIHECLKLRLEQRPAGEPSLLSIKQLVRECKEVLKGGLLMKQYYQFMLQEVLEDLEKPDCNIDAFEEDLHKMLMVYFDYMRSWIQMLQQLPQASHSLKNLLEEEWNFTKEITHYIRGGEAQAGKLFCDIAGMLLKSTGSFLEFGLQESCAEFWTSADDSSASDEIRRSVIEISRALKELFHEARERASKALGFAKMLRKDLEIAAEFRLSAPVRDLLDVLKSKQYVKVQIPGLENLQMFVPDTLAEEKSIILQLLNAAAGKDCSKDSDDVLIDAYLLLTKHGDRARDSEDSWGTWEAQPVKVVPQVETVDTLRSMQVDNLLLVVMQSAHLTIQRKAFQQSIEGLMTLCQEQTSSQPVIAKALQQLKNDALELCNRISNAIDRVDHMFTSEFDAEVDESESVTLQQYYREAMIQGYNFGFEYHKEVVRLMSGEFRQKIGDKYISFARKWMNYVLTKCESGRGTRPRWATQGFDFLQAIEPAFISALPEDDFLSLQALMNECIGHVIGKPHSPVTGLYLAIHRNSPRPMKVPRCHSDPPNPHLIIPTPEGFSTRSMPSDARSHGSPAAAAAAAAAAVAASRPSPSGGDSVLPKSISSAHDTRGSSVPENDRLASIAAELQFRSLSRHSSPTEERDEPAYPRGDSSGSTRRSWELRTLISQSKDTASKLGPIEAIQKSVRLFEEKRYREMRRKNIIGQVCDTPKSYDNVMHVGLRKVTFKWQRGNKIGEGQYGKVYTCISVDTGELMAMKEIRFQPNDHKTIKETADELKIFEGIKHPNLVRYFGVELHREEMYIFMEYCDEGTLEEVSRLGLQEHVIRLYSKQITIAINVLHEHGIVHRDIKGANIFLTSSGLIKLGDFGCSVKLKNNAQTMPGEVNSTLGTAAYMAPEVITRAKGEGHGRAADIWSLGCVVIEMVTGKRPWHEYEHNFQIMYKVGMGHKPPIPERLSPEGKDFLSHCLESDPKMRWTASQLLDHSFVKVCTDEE
Test [7] has as its target Serine/threonine-protein kinase mTOR (Homo sapiens, UniProt P42345). Briefly: Inhibition of FRAP in human HeLa cells lysate at 2 uM pre incubated for 15 mins followed by ATP acyl phosphate probe addition and measured after 10 mins by LC-MS/MS analysis relative to control.

The inhibition is the relative decrease from the control value, in per cent. `CCOc1cc(N2CCC(O)CC2)ccc1Nc1ncc2c(n1)N(C)c1ccccc1C(=O)N2C`: the inhibition is -8.4% in test [1]; 4.5% in test [2]; -2.6% in test [3]; 5.7% in test [4]; 3.3% in test [5]; -8.8% in test [6]. In test [7], the inhibition was 4.6%.

For the origin of these results see ChEMBL document CHEMBL5661979, “Pharmacological inhibition of BMK1 suppresses tumor growth through promyelocytic leukemia protein” (Cancer Cell, 2010).
